# ChEMBL document CHEMBL5724801, “EUbOPEN Chemogenomics Library - Multiplex” (2024)
# Several values for one entry are separate records, joined by “and”; a condition that tells them apart may be missing. Equal entries are not always repeated.
# System: U2OS
# Assay: Multiplex assay against U2OS
# Format: toxicity, cell-based
# Details: human
# Method in brief: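 On a CQ1 microscope at 37°C and 5% CO2, live cells were imaged after compound addition. They had been stained at seeding with Hoechst33342, BioTracker Green Microtubule Cytoskeleton Dye, MitoTracker Red and Annexin V Alexa Fluor 680. CellPathfinder machine-learning gating assigned cells to Hoechst high-intensity objects or normal cells, normal cells to healthy, pyknosed or fragmented nuclei, and pyknosed cells to mitotic or apoptotic. Tubulin, mitochondrial-mass and membrane-permeability phenotypes are per cents of healthy-nucleus cells.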
# [1] = 12 h, 1 µM, compound concentration 1 uM
# [2] = 12 h, 10 µM, compound concentration 10 uM
# [3] = 24 h, 1 µM, compound concentration 1 uM
# [4] = 24 h, 10 µM, compound concentration 10 uM
# [5] = 48 h, 1 µM, compound concentration 1 uM
# [6] = 48 h, 10 µM, compound concentration 10 uM
compound,measurement,setting,value
CC(C)[C@H](C(=O)Nc1ccc(C(=O)NO)cc1)c1ccccc1 [AR-42],Population Apoptotic (%),[1],27.71% and 34.88%
same,Population Fragmented Nuclei (%),[1],2.59% and 3.95%
same,Population Healthy Nuclei (%),[1],77.88% and 71.75%
same,Population Hoechst High Intensity Objects (%),[1],0%
same,Population Membrane Permeable-Phenotype (%),[1],0.6% and 1.57%
same,Population Mitochondria Different-Phenotype (%),[1],0.3% and 7.87%
same,Population Mitotic Cells (%),[1],72.29% and 65.12%
same,Population Normal (%),[1],100%
same,Population Pyknosed Nuclei (%),[1],19.53% and 24.29%
same,Population Tubulin-Different-Phenotype (%),[1],0.6% and 0%
same,Total Cell Count,[1],425 and 177
same,Population Apoptotic (%),[2],22.08% and 11.11%
same,Population Fragmented Nuclei (%),[2],2.31% and 1.96%
same,Population Healthy Nuclei (%),[2],75.5% and 80.39%
same,Population Hoechst High Intensity Objects (%),[2],0%
same,Population Membrane Permeable-Phenotype (%),[2],0.38% and 3.25%
same,Population Mitochondria Different-Phenotype (%),[2],0% and 2.44%
same,Population Mitotic Cells (%),[2],77.92% and 88.89%
same,Population Normal (%),[2],100%
same,Population Pyknosed Nuclei (%),[2],22.19% and 17.65%
same,Population Tubulin-Different-Phenotype (%),[2],0.76% and 0.81%
same,Total Cell Count,[2],347 and 153
same,Population Apoptotic (%),[3],34.74% and 52.56%
same,Population Fragmented Nuclei (%),[3],5.86% and 12.17%
same,Population Healthy Nuclei (%),[3],51.35% and 46.56%
same,Population Hoechst High Intensity Objects (%),[3],0%
same,Population Membrane Permeable-Phenotype (%),[3],1.75% and 5.68%
same,Population Mitochondria Different-Phenotype (%),[3],0% and 5.68%
same,Population Mitotic Cells (%),[3],65.26% and 47.44%
same,Population Normal (%),[3],100%
same,Population Pyknosed Nuclei (%),[3],42.79% and 41.27%
same,Population Tubulin-Different-Phenotype (%),[3],4.82% and 3.41%
same,Total Cell Count,[3],444 and 189
same,Population Apoptotic (%),[4],38.59% and 30.67%
same,Population Fragmented Nuclei (%),[4],5.97% and 3.36%
same,Population Healthy Nuclei (%),[4],39.1% and 46.31%
same,Population Hoechst High Intensity Objects (%),[4],0%
same,Population Membrane Permeable-Phenotype (%),[4],3.82% and 5.8%
same,Population Mitochondria Different-Phenotype (%),[4],0% and 2.9%
same,Population Mitotic Cells (%),[4],61.41% and 69.33%
same,Population Normal (%),[4],100%
same,Population Pyknosed Nuclei (%),[4],54.93% and 50.34%
same,Population Tubulin-Different-Phenotype (%),[4],6.87% and 8.7%
same,Total Cell Count,[4],335 and 149
same,Population Apoptotic (%),[5],73.08% and 85.05%
same,Population Fragmented Nuclei (%),[5],10.42% and 6.52%
same,Population Healthy Nuclei (%),[5],25.06% and 35.33%
same,Population Hoechst High Intensity Objects (%),[5],0.25% and 0%
same,Population Membrane Permeable-Phenotype (%),[5],14.85% and 23.08%
same,Population Mitochondria Different-Phenotype (%),[5],0% and 10.77%
same,Population Mitotic Cells (%),[5],26.92% and 14.95%
same,Population Normal (%),[5],99.75% and 100%
same,Population Pyknosed Nuclei (%),[5],64.52% and 58.15%
same,Population Tubulin-Different-Phenotype (%),[5],30.69% and 30.77%
same,Total Cell Count,[5],404 and 184
same,Population Apoptotic (%),[6],83.05% and 91.57%
same,Population Fragmented Nuclei (%),[6],2.34% and 3.4%
same,Population Healthy Nuclei (%),[6],38.46% and 40.14%
same,Population Hoechst High Intensity Objects (%),[6],0% and 0.68%
same,Population Membrane Permeable-Phenotype (%),[6],18.26% and 44.07%
same,Population Mitochondria Different-Phenotype (%),[6],0% and 1.69%
same,Population Mitotic Cells (%),[6],16.95% and 8.43%
same,Population Normal (%),[6],100% and 99.32%
same,Population Pyknosed Nuclei (%),[6],59.2% and 56.46%
same,Population Tubulin-Different-Phenotype (%),[6],34.78% and 18.64%
same,Total Cell Count,[6],299 and 148
O=c1nc2[nH]c3ccccc3nc-2c(=O)[nH]1 [ALLOXAZINE],Population Apoptotic (%),[1],70% and 75%
same,Population Fragmented Nuclei (%),[1],25% and 15%
same,Population Healthy Nuclei (%),[1],61% and 74%
same,Population Hoechst High Intensity Objects (%),[1],2%
same,Population Membrane Permeable-Phenotype (%),[1],5%
same,Population Mitochondria Different-Phenotype (%),[1],0% and 5%
same,Population Mitotic Cells (%),[1],29% and 25%
same,Population Normal (%),[1],97%
same,Population Pyknosed Nuclei (%),[1],12% and 10%
same,Population Tubulin-Different-Phenotype (%),[1],3%
same,Total Cell Count,[1],195 and 122
same,Population Apoptotic (%),[2],86% and 88%
same,Population Fragmented Nuclei (%),[2],33% and 13%
same,Population Healthy Nuclei (%),[2],59% and 78%
same,Population Hoechst High Intensity Objects (%),[2],0% and 1%
same,Population Membrane Permeable-Phenotype (%),[2],7%
same,Population Mitochondria Different-Phenotype (%),[2],0% and 5%
same,Population Mitotic Cells (%),[2],13% and 11%
same,Population Normal (%),[2],99% and 98%
same,Population Pyknosed Nuclei (%),[2],7%
same,Population Tubulin-Different-Phenotype (%),[2],1% and 3%
same,Total Cell Count,[2],212 and 119
same,Population Apoptotic (%),[3],73% and 57%
same,Population Fragmented Nuclei (%),[3],24% and 16%
same,Population Healthy Nuclei (%),[3],66% and 74%
same,Population Hoechst High Intensity Objects (%),[3],1% and 2%
same,Population Membrane Permeable-Phenotype (%),[3],4% and 5%
same,Population Mitochondria Different-Phenotype (%),[3],1% and 5%
same,Population Mitotic Cells (%),[3],26% and 42%
same,Population Normal (%),[3],98% and 97%
same,Population Pyknosed Nuclei (%),[3],8% and 9%
same,Population Tubulin-Different-Phenotype (%),[3],2%
same,Total Cell Count,[3],261 and 146
same,Population Apoptotic (%),[4],78% and 75%
same,Population Fragmented Nuclei (%),[4],30% and 16%
same,Population Healthy Nuclei (%),[4],61% and 80%
same,Population Hoechst High Intensity Objects (%),[4],0% and 2%
same,Population Membrane Permeable-Phenotype (%),[4],8% and 5%
same,Population Mitochondria Different-Phenotype (%),[4],2% and 4%
same,Population Mitotic Cells (%),[4],21% and 25%
same,Population Normal (%),[4],99% and 97%
same,Population Pyknosed Nuclei (%),[4],8% and 2%
same,Population Tubulin-Different-Phenotype (%),[4],2% and 3%
same,Total Cell Count,[4],237 and 148
same,Population Apoptotic (%),[5],84% and 76%
same,Population Fragmented Nuclei (%),[5],19% and 18%
same,Population Healthy Nuclei (%),[5],71% and 72%
same,Population Hoechst High Intensity Objects (%),[5],1% and 6%
same,Population Membrane Permeable-Phenotype (%),[5],1% and 4%
same,Population Mitochondria Different-Phenotype (%),[5],1% and 2%
same,Population Mitotic Cells (%),[5],15% and 23%
same,Population Normal (%),[5],98% and 93%
same,Population Pyknosed Nuclei (%),[5],9% and 8%
same,Population Tubulin-Different-Phenotype (%),[5],1% and 2%
same,Total Cell Count,[5],362 and 207
same,Population Apoptotic (%),[6],90% and 76%
same,Population Fragmented Nuclei (%),[6],26% and 12%
same,Population Healthy Nuclei (%),[6],66% and 79%
same,Population Hoechst High Intensity Objects (%),[6],1%
same,Population Membrane Permeable-Phenotype (%),[6],5% and 3%
same,Population Mitochondria Different-Phenotype (%),[6],1%
same,Population Mitotic Cells (%),[6],9% and 23%
same,Population Normal (%),[6],98%
same,Population Pyknosed Nuclei (%),[6],6% and 8%
same,Population Tubulin-Different-Phenotype (%),[6],2%
same,Total Cell Count,[6],321 and 210
